Measured values as given in ChEMBL document CHEMBL4014307, “Diindolylmethane Derivatives: Potent Agonists of the Immunostimulatory Orphan G Protein-Coupled Receptor GPR84” (J Med Chem, 2017).
Activity calls are given as the source filed them.

Assays:
[1] = biological target: T1, G-protein coupled receptor 84 (Homo sapiens, UniProt Q9NQS5); assay: Agonist activity at human GPR84 expressed in CHO cells assessed as beta-arrestin recruitment at 10 uM after 90 mins by beta-galactosidase complementation assay relative to embelin; type: cell-based
How it was run: (§1)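 CHO cells co-expressing human GPR84–β-galactosidase fragment and β-arrestin–complementary fragment, 20,000 per well. Compounds in DMSO (final ≤1 %) added for 90 min, then detection reagent for 60 min at rt; luminescence read. Three to five independent experiments in duplicate.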

[2] = biological target: T1, G-protein coupled receptor 84; assay: Agonist activity at Gi coupled human GPR84 expressed in CHO cells assessed as inhibition of forskolin-induced cAMP accumulation at 10 uM after 15 mins in presence of [3H]-cAMP by radiometric assay relative to decanoic acid; type: functional, cell-based
How it was run: (§2)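 Forskolin (10 µM) added with or without test compound for 15 min. Cells lysed in hot (90 °C) EDTA/Triton X-100 solution. cAMP measured radiometrically with bovine adrenal binding protein and [³H]cAMP, expressed as % of forskolin-alone response.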

[3] = biological target: T1, G-protein coupled receptor 84; assay: Agonist activity at human GPR84 expressed in CHO cells assessed as beta-arrestin recruitment after 90 mins by beta-galactosidase complementation assay; type: cell-based; how it was run: as §1
[4] = biological target: T1, G-protein coupled receptor 84; assay: Agonist activity at Gi coupled human GPR84 expressed in CHO cells assessed as inhibition of forskolin-induced cAMP accumulation after 15 mins in presence of [3H]-cAMP by radiometric assay; type: functional, cell-based; how it was run: as §2
[5] = biological target: Free fatty acid receptor 1 (Homo sapiens, UniProt O14842); assay: Agonist activity at Gq protein coupled human FFAR1 expressed in human 1321N1 cells assessed as induction of intracellular calcium level at 10 uM measured at 1.2 secs time interval by Fluo-4-AM dye based fluorescence assay; type: functional, cell-based
How it was run: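 1321N1 astrocytoma cells retrovirally expressing human FFAR1, 50,000 per well, loaded 60 min at rt in dark with 3 µM Fluo-4-AM and 0.06 % Pluronic F-127 in HBSS. Compounds at 10 µM final; antagonist mode uses 30 min preincubation before TUG-424 (final 1 µM). Fluorescence at 520 nm (excitation 485 nm), 90 reads at 1.2 s intervals. Normalized to TUG-424 at 10 µM (agonist) or 1 µM (antagonist).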

[6] = biological target: T2, Free fatty acid receptor 4 (Homo sapiens) (UniProt Q5NUL3); assay: Antagonist activity at human FFAR4 expressed in CHO cells assessed as inhibition of TUG-89-induced beta-arrestin recruitment at 10 uM preincubated for 30 mins followed by TUG-89 addition measured after 90 mins by beta-galactosidase complementation assay; type: cell-based
T2 sequence (whole entry): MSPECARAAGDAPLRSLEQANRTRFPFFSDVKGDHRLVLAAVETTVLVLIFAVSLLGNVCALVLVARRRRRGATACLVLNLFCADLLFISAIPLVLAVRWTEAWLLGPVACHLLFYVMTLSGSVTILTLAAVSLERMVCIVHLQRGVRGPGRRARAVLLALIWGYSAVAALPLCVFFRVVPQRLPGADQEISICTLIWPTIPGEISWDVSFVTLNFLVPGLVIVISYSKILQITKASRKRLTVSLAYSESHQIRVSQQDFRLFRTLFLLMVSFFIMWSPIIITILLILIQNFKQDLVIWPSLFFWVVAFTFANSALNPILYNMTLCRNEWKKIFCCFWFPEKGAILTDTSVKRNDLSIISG

[7] = biological target: T2, Free fatty acid receptor 4 (Homo sapiens); assay: Agonist activity at human FFAR4 expressed in CHO cells assessed as beta-arrestin recruitment at 10 uM after 90 mins by beta-galactosidase complementation assay; type: cell-based
How it was run: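 Human FFAR4 in CHO β-galactosidase complementation cells, 30,000 per well, serum-free F12 ~4 h before assay; final DMSO 1 %, compounds 10 µM. Agonist mode: 90 min with agonist, then detection 60 min rt dark; luminescence. 3–4 experiments in duplicate.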

[8] = biological target: T1, G-protein coupled receptor 84; assay: Antagonist activity at Gi coupled human GPR84 expressed in CHO cells assessed as inhibition of decanoic acid-induced receptor activation at 10 uM; type: cell-based

Chain of Free fatty acid receptor 1 (O14842 whole entry): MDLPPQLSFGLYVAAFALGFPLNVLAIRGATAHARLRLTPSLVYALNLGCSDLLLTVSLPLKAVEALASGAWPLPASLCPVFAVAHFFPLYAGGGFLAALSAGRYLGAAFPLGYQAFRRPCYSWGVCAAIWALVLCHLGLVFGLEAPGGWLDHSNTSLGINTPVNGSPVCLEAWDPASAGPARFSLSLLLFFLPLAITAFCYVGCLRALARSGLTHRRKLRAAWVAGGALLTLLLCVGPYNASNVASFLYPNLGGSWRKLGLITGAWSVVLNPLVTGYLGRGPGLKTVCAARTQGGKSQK
T1 sequence (Q9NQS5 whole entry, the tested form may be a part): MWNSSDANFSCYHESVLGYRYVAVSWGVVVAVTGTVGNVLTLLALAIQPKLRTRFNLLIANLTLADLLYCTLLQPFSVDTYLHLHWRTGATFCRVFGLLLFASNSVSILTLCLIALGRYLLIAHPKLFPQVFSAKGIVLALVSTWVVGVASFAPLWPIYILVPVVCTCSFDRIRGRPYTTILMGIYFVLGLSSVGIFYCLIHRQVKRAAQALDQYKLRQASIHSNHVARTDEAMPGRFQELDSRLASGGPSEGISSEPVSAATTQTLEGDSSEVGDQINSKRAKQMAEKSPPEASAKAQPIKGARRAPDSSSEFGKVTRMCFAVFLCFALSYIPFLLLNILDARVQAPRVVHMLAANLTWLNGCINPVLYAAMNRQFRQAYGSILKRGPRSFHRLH

SMILES	Emax [1] [%]	Emax [2] [%]	EC50 [3] [µM]	EC50 [4] [µM]	Activity [5]	inhibition [6]	Activity [7]	inhibition [8]
Clc1cccc2[nH]cc(Cc3c[nH]c4cccc(Cl)c34)c12	25	111	> 10	1.14	inactive	inactive	inactive	–
Clc1ccc(C(c2c[nH]c3ccccc23)c2c[nH]c3ccccc23)cc1	–	-4	–	> 10	inactive	inactive	inactive	inactive
Fc1cc2[nH]cc(Cc3c[nH]c4cc(F)c(F)cc34)c2cc1F	92	121	10.3	0.187	inactive	inactive	inactive	–
O=C(O)c1ccc2[nH]cc(Cc3c[nH]c4ccccc34)c2c1	–	5	–	> 10	inactive	inactive	inactive	inactive
COC(=O)c1ccc2[nH]cc(Cc3c[nH]c4ccc(C(=O)OC)cc34)c2c1	–	11	–	> 10	inactive	inactive	inactive	inactive
COc1cccc2c(Cc3c[nH]c4c(OC)cccc34)c[nH]c12	–	18	–	> 10	inactive	inactive	inactive	inactive
c1ccc(COc2ccc3[nH]cc(Cc4c[nH]c5ccc(OCc6ccccc6)cc45)c3c2)cc1	–	36	–	> 10	inactive	inactive	inactive	inactive
O=C1Nc2ccc(F)cc2/C1=C/c1c[nH]c2ccc(F)cc12	–	5	–	> 10	inactive	inactive	inactive	inactive
COc1cccc2[nH]cc(Cc3c[nH]c4cccc(OC)c34)c12	–	47	–	≥ 10	inactive	inactive	inactive	inactive
Cc1ccccc1C#Cc1ccc(CCC(=O)O)cc1	–	–	–	–	inactive	–	–	–
COc1ccc2[nH]cc(/C=C3\C(=O)Nc4ccccc43)c2c1	–	-10	–	> 10	inactive	inactive	inactive	inactive
Fc1ccc2[nH]cc(Cc3c[nH]c4ccccc34)c2c1	72	115	–	–	inactive	inactive	inactive	–
COc1ccc(C(c2c[nH]c3ccccc23)c2c[nH]c3ccccc23)cc1	–	-3	–	> 10	inactive	inactive	inactive	inactive
COc1ccc2[nH]cc(CC3C(=O)Nc4ccccc43)c2c1 (stereo unspecified)	–	-21	–	> 10	inactive	inactive	inactive	inactive
O=Cc1ccc2[nH]cc(Cc3c[nH]c4ccc(C=O)cc34)c2c1	–	-4	–	> 10	inactive	inactive	inactive	inactive
